The source made the active and inactive calls. No cut-off for these calls is given here.
Legend:
[1] = Toxicity in BALB/c nude mouse xenografted with human tongue squamous carcinoma cells assessed as effect on liver morphology at 30 mg/kg; assay type: organism-based; settings: in vivo
[2] = Toxicity in BALB/c nude mouse xenografted with human HSC6 cells assessed as effect on body weight at 15 to 30 mg/kg; assay type: organism-based; settings: in vivo, dose 15-30 mg/kg
Summary of the method: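 Subcutaneous xenograft in 4-week-old BALB/c nude mice given 6 × 10^7 HSC6 cells into the back. Groups were control, 15 mg/kg and 30 mg/kg. Body weight was monitored and major organs were examined for toxicity.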

HSC-6 [3] = assay: Antitumor activity against human HSC-6 cells xenografted in BALB/c nude mouse model of orthotopic tumor assessed as as reduction in distant metastasis in liver at 30 mg/kg by H and E analysis; assay type: functional, organism-based
SCC-25 = assay: Antiproliferative activity against human SCC-25 cells assessed as reduction in colony formation at 0.5 to 5 uM after 10 to 14 days […]; assay type: functional, cell-based; settings: dose 0.5-5 µM, time 10-14 day
Summary of the method: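 Colony formation: cells dispersed to single cells and seeded at 500 cells/well in 6-well plates. Grown 10–14 days until macroscopic clones appeared, then formaldehyde-fixed and crystal violet-stained. Clone formation rate from clones counted by eye.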

[4] = system: Squamous carcinoma cell line; assay: Antitumor activity against human squamous carcinoma cells in BALB/c nude PDX xenograft mouse assessed as tumor volume at 30 mg/kg; assay type: functional, organism-based
Summary of the method: (§1)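 PDX: tongue squamous carcinoma tissue minced into 1∼2 mm3 pieces and passaged in BALB/c nude mice. P2 tissue implanted subcutaneously into 4-week-old mice, randomised at 50 mm3 tumour size to control or 30 mg/kg (n = 6 each). Volume change followed, and Ki-67 IHC quantified. Mean ± SD, Student's t test.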

[5] = system: Squamous carcinoma cell line; assay: Antitumor activity against human squamous carcinoma cells in BALB/c nude PDX xenograft mouse assessed as reduction in Ki67-positive cells at 30 mg/kg by IHC analysis; assay type: functional, organism-based; summary of the method: as §1
HSC-6 [6] = assay: Antimigratory activity against human HSC-6 cells assessed as reduction in cell migration at 10 uM for 4 days by transwell assay; assay type: functional, cell-based; settings: time 4.0 day
Summary of the method: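 Transwell migration and invasion with 8-μm pore inserts. HSC6 or SCC25 cells, including lines stably overexpressing Flag-Twist1, treated at 10 μM for 4 days. Mean ± SD of three independent experiments, one-way ANOVA.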

[7] = biological target: Protein arginine N-methyltransferase 5 (Homo sapiens) (UniProt O14744); assay: Inhibition of PRMT5 in human SCC-25 cells assessed as reduction in H3R2me2 protein expression at 10 uM incubated for 4 days by western blot analysis; assay type: cell-based; settings: time 4.0 day
[8] = biological target: Protein arginine N-methyltransferase 5 (Homo sapiens) (UniProt O14744); assay: Inhibition of PRMT5 in human HSC-6 cells assessed as reduction in H3R8me2 protein expression at 10 uM incubated for 4 days by western blot analysis; assay type: cell-based; settings: time 4.0 day
[9] = biological target: Protein arginine N-methyltransferase 5 (Homo sapiens) (UniProt O14744); assay: Inhibition of PRMT5 in human SCC-25 cells assessed as reduction in WDR5 occupancy in Twist1 promoter region at 10 uM incubated for 4 days by Chip-qPCR analysis; assay type: cell-based; settings: time 4.0 day
Summary of the method: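 SCC25 cells exposed to inhibitor at 10 μM for 4 days. ChIP used a commercial kit with anti-WDR5 or anti-Set1 (1:50), and binding at the Twist1 promoter was quantified by qPCR. Mean ± SD of three independent experiments, Student's t test.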

Sequence of Protein arginine N-methyltransferase 5 (Homo sapiens) (O14744 whole entry): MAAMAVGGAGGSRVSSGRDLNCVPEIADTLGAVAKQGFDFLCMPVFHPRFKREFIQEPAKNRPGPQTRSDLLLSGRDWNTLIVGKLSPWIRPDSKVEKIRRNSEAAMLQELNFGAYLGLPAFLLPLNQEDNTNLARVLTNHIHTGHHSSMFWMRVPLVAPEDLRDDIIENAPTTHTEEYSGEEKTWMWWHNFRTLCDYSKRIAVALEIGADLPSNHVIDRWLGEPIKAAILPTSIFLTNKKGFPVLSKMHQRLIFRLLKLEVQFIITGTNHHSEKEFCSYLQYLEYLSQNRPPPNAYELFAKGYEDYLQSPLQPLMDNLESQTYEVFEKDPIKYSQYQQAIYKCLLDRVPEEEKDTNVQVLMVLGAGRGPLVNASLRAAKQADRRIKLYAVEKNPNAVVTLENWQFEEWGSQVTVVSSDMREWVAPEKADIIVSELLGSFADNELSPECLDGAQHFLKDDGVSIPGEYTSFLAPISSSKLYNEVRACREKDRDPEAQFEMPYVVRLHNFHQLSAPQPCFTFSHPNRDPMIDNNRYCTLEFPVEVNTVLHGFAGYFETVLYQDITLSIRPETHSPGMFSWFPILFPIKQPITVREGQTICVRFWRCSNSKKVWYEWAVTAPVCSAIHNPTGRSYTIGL

## O=C(NC[C@H](O)CN1CCc2ccccc2C1)c1cc(NC2COC2)ncn1
[1]
  Activity: Non-Toxic
[2]
  Activity: Non-Toxic
HSC-6 [3]
  Activity: Active
SCC-25
  Activity: Active
[4]
  Activity: Active
[5]
  Activity: Active
HSC-6 [6]
  Activity: Active
[7]
  inhibition: Active
[8]
  inhibition: Active
[9]
  inhibition: Active

Source: ChEMBL document CHEMBL5712918, “Targeting methyltransferase PRMT5 retards the carcinogenesis and metastasis of HNSCC via epigenetically inhibiting Twist1 transcription” (Neoplasia, 2020)
